# From PubChem BioAssay AID635 (SRMLSC, 2007)
# Among all 1,300 compounds or so, about 40 (3%) were called active. No rule for the calls is given here. Only a sample is shown. Potency and affinity values are given separately.
# Experiment: growth inhibition of wild-type E. coli BW25113 pool, dose response, OD615 (AID 635)
# Conditions: pooled mutant strains; at 100 µM (top of the series)
# Procedure, shortened: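 times: 20 h, 37 °C growth with compound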
row,Compound,growth inhibition
1,CN(C1CCCCC1)S(=O)(=O)c1ccc(NC(=O)c2ccc(Br)o2)cc1,-1.39% (inactive)
2,CCOC(=O)N1CCN(c2nc3ccccc3nc2C(C#N)S(=O)(=O)c2ccc(C)cc2)CC1 (centres undefined),-1.57% (inactive)
3,O=C(Nc1cccc(C(F)(F)F)c1)N1CCC(c2nc(-c3ccc(F)cc3)no2)CC1,-2.79% (inactive)
4,Cc1ccc(SCC(=O)N(Cc2nc(-c3ccccc3)no2)C(C)C)cc1,3.99% (inactive)
5,O=C(CSc1nc2ccccc2o1)Nc1nc2c(s1)CCCC2,-2.1% (inactive)
6,COc1ccc2[nH]c3c(=O)n(CCCCC(=O)NCCN4CCCC4)c(=S)[nH]c3c2c1,-2.44% (inactive)
7,Cn1c(C(=O)N2CCc3ccccc3C2)cc2oc3ccccc3c21,-4.13% (inactive)
8,CCOC(=O)c1c(NS(=O)(=O)c2cccc(OC)c2)sc2c1CCC2,0.74% (inactive)
9,CC1CCN(S(=O)(=O)c2ccc(Cl)cc2Br)CC1,7.88% (inactive)
10,CN(C)c1nc(SCCOC(=O)Nc2ccccc2)nc(N(C)C)n1,3.85% (inactive)
11,Cc1cccc(Cc2c(C)nc3c(C(=O)NCc4ccco4)cnn3c2C)c1,-6.42% (inactive)
12,CCN(CCCNC(=O)c1[nH]c(C)c(C(C)=O)c1C)c1cccc(C)c1,1.22% (inactive)
13,O=C(c1cccs1)N(Cc1nc2sc3c(c2c(=O)[nH]1)CCCC3)C1CCCC1,-3.44% (inactive)
14,COc1ccc2[nH]c(=O)c(CN(C(=O)NC3CCCCC3)C3CCCCC3)cc2c1,-1.14% (inactive)
15,Cc1ccc(C)c(N2CCN(C(=O)c3ccc(NS(=O)(=O)c4c(C)noc4C)cc3)CC2)c1,3.98% (inactive)
16,COC(=O)c1ccc(CSc2nc3ccccc3o2)cc1,-2.69% (inactive)
17,COc1cc(NS(=O)(=O)c2ccc(NC(=O)COc3ccccc3Cl)cc2)nc(OC)n1,-7.59% (inactive)
18,COc1ccc(-c2[nH]ncc2Oc2ccccc2OC)c(O)c1,7.41% (inactive)
19,CCOC(=O)c1ccc(N2C(=O)c3n[nH]c(C)c3C2c2ccc(OC)cc2OC)cc1 (centres undefined),-0.55% (inactive)
20,Cc1csc(NC(=O)c2cccc(Cn3nc(C)c(Br)c3C)c2)n1,1.33% (inactive)
21,CCCCN1C(=O)C2ON(c3ccccc3C)C(c3ccco3)C2C1=O (centres undefined),3.87% (inactive)
22,COC(=O)c1cccc(-n2nnnc2SCC(=O)Nc2nc3c(s2)CCCC3)c1,-0.44% (inactive)
23,COc1ccc(Oc2cn[nH]c2-c2ccc(O)cc2O)cc1,-1.15% (inactive)
24,COc1ccc(C(C)(C)C)cc1NC(=O)Nc1ccc2c(c1)OCO2,2.22% (inactive)
25,CCOC(=O)Cc1ccc(NS(=O)(=O)c2ccc(SC)cc2)cc1,0.18% (inactive)
26,COc1ccc(-c2csc(NCc3ccco3)n2)cc1C,-4.35% (inactive)
27,Cc1cc(NC(=O)Cn2nnc3sc4c(c3c2=O)CCC(C(C)(C)C)C4)no1 (centres undefined),-1.22% (inactive)

row,Compound,growth inhibition
1,CCCc1cc(C(=O)N2CCN(c3ccccc3C)CC2)cs1,3.4% (inactive)
2,CC(C)(C)OC(=O)N1CCC[C@H]1c1nnc(SCc2ccc(Cl)cc2Cl)o1,6.74% (inactive)
3,CCn1cc(C(=O)O)c(=O)c2cnc(N3CCN(C(=O)Nc4ccccc4)CC3)nc21,5.46% (inactive)
4,CC1Cc2ccccc2N1C(=O)Cn1c(=O)oc2cc(S(=O)(=O)NC3CCCC3)ccc21 (centres undefined),-2.66% (inactive)
5,Cc1cccc(S(=O)(=O)Nc2nc3ccccc3nc2NCc2ccco2)c1,2.5% (inactive)
6,CC1CN(c2oc(COc3ccc(Cl)cc3Cl)nc2C#N)CC(C)O1 (centres undefined),-5.37% (inactive)
7,Fc1ccc(Br)cc1C1C=C(c2ccc(Br)s2)Nc2ncnn21 (centres undefined),-4.11% (inactive)
8,O=c1n(Cc2ccccc2)c2cc(Cl)cnc2n1Cc1ccccc1,-2.48% (inactive)
9,CCOC(=O)c1cn(CC)c2cc(N3CCOCC3)c(F)cc2c1=O,3.52% (inactive)
10,Brc1cccc(-c2n[nH]c(-c3ccccc3)n2)c1,4.22% (inactive)
11,Cc1noc(NS(=O)(=O)c2ccc(NC(=O)Nc3ccc(Cl)c(Cl)c3)cc2)c1C,7.34% (active)
12,CC(C)OCCCNc1ncnc2c1[nH]c1ccccc12,0.81% (inactive)
13,CCC(C(=O)Nc1ccccc1OC)n1c(C(=O)OC)cc2ccsc21 (centres undefined),2.88% (inactive)
14,Cc1cc(NC(=O)C2CCCCC2)nc2c1c(=O)oc1ccccc12,-2.5% (inactive)
15,CCOc1cc(C)c(C(C)C)cc1S(=O)(=O)N1CC(C)OC(C)C1 (centres undefined),3.51% (inactive)
16,CC(C)(C)n1nnnc1C(c1cccs1)N(Cc1ccccc1)Cc1cccnc1 (centres undefined),3.16% (inactive)
17,CCCCOc1ccc(S(=O)(=O)N2CCCCCC2)cc1,3.61% (inactive)
18,c1ccc2oc(SCc3nc4ccccc4s3)nc2c1,-0.66% (inactive)
19,COc1cc(-c2nc(Cc3ccccc3Cl)no2)cc(OC)c1OC,-4.44% (inactive)
20,CCOc1cc(S(=O)(=O)N2CCN(Cc3ccccc3)CC2)ccc1Br,-3.26% (inactive)
21,O=C(c1cc2ccccc2o1)N1CCN(c2ccccc2Cl)CC1,-2.73% (inactive)
22,N#Cc1nc(COc2ccc(F)cc2)oc1N1CCN(Cc2ccccc2)CC1,-4.59% (inactive)
23,C=CCn1c(SCC(=O)Nc2ccc3c(c2)CCC3)nnc1-c1cccs1,-0.97% (inactive)
24,COc1ccc(C(=O)Nn2cnc3scc(-c4cccs4)c3c2=O)c(O)c1,0.89% (inactive)
25,Cc1ccc(C(c2nnnn2CCc2ccccc2)N2CCSCC2)cc1 (centres undefined),-0.97% (inactive)
26,COc1ccc2nc(NC(=O)C3CCCN(S(=O)(=O)c4cccs4)C3)sc2c1 (centres undefined),-10.2% (inactive)
27,N#Cc1cn(Cc2cccc(Cl)c2)c2ccccc12,7.22% (inactive)
